A short description of data set [1]: Octanol-water partition coefficient, log P of the compound. The data set is classed as physicochemical. The method, boiled down:
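Log P measured as the partition coefficient between n-octanol and water.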

Data set [2] is described as follows: Plasma AUC (0 to 4 hrs) in cynomolgus monkey at 10 mg/kg, po. In kind it is ADME, organism-based, Macaca fascicularis. Also on record: time < 4 hr, dose 10 mg/kg, route oral. A digest of the protocol:
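Cynomolgus monkeys dosed orally at 10 mg/kg as a 0.2% suspension or solution in 0.5% carboxymethyl cellulose. Plasma drug levels followed over 0–4 h (n = 3-6), and AUC0–4h is derived from the plasma level-time curve.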

A short description of data set [3]: AUC (0 to 4 hrs) in Japanese white rabbit aqueous humor after ocular instillation of 1% suspension. The data set is classed as ADME, Oryctolagus cuniculus. Also on record: time < 4 hr. To be noted: topical or ocular. The method, boiled down: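 Rabbit eyes given topical drops of 1% suspension or solution. Aqueous humor drug levels measured over 0–4 h, with n = 3-4 eyes per time point. AUC0–4h is calculated from the mean level-time curve.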

Data set [4] can be described thus: AUC (0 to 4 hrs) in Japanese white rabbit retina after ocular instillation of 1% suspension. In kind it is ADME, tissue-based, Oryctolagus cuniculus. Also noted: time < 4 hr. The settings on record: topical or ocular. The method, boiled down: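 Rabbit eyes given topical drops of 1% suspension or solution. Retinal drug levels measured over 0–4 h, with n = 3-4 eyes per time point. AUC0–4h is calculated from the mean level-time curve.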

Data set [5] can be described thus: Drug concentration in rat retina at 10 mg/kg, po at Tmax time. Also on record: dose 10 mg/kg, route oral. The data set is classed as ADME, organism-based. To be noted: in vivo, read-out: Drug uptake.
A short description of data set [6]: Drug concentration in rat retina at 10 mg/kg, po after 4 hrs. The data set is classed as ADME, organism-based. Also on record: dose 10 mg/kg, route oral. The settings on record: read-out: Drug uptake.

Compound `COCCOCCOCCOC(=O)N[C@@H](CC(C)C)C(=O)N[C@@H](Cc1ccccc1)C(=O)C(=O)NC1CC1` returned a log partition coefficient (logP) in data set [1] of 0.93. The area under the curve AUC(0-t) at 4 h in data set [2] came to 1.6 µM·h; in data set [3], 7.88 µM·h; in data set [4], 13.1 µM·h.
The matching figures for `COCCOC(=O)N[C@@H](CC(C)C)C(=O)N[C@@H](Cc1ccccc1)C(=O)C(=O)NC1CC1`: 1, 1.88 µM·h, 1.9 µM·h and 1.32 µM·h.
Regarding `COCCOCCOCCOCCOCCOC(=O)N[C@@H](CC(C)C)C(=O)N[C@@H](Cc1ccccc1)C(=O)C(=O)NC1CC1`, the logP in data set [1] turned out to be 0.72. Moreover, the results for the area under the curve AUC(0-t) at 4 h in data set [3] and in data set [4] were 1.96 µM·h and 2.99 µM·h, respectively.
In the case of `COCCOCCOC(=O)N[C@@H](CC(C)C)C(=O)N[C@@H](Cc1ccccc1)C(=O)C(=O)NC1CC1`, the log partition coefficient (logP) in data set [1] was 0.91. The concentration in data set [5] is 400 nM. Moreover, the figures for the exposure AUC(0-t) at 4 h in data set [2], in data set [3] and in data set [4] were 2.43 µM·h, 1.55 µM·h and 2.37 µM·h, respectively. The concentration at 4 h in data set [6] was 200 nM.
Turning to `COCCOCCOCCOCCOC(=O)N[C@@H](CC(C)C)C(=O)N[C@@H](Cc1ccccc1)C(=O)C(=O)NC1CC1`, in data set [1], the logP is 0.7. In addition, the AUC(0-t) at 4 h in data set [2] was determined as 1.61 µM·h; in data set [3] it was 5.89 µM·h; in data set [4], 7.12 µM·h.

As usually defined, the logP is the decadic logarithm of the partition coefficient of the neutral form, usually between octanol and water. As a reminder, the AUC(0-t) is the area under the concentration-time curve up to a stated or last time point.
